Results as given in the EternaBench riboswitch data.

Tested on: MS2 coat protein
Experiment: apparent Kd, MS2 coat protein; higher = weaker binding; RNA-MaP array; theophylline 2 mM where present
Procedure, shortened: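 The apparent Kd comes from binding curves fitted cluster by cluster, filtered, and summarised as a median. Those curves followed SNAP-549-labelled MS2 coat protein from 0.7 or 1.5 nM, doubling to 3 µM, on Illumina sequencing-chip clusters where stalled E. coli RNA polymerase had transcribed the designs, without and then with constant ligand. The buffer was 100 mM Tris-HCl pH 7.5, 80 mM KCl, 4 mM MgCl2, BSA, DTT, yeast tRNA and Tween-20, and green signal was normalised to red-channel RNA signal and control-cluster median Fmax.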

[1] = designed as: ON switch for theophylline, no ligand
[2] = ligand present: theophylline, designed as: ON switch for theophylline
[3] = designed as: OFF switch for theophylline, no ligand
[4] = ligand present: theophylline, designed as: OFF switch for theophylline

Sequence | apparent Kd [1] [nM] | apparent Kd [2] [nM] | apparent Kd [3] [nM] | apparent Kd [4] [nM]
AAUCUGUCGGGUGAUACCAGCCUCGGCACAUCUCGUGCCGAACAUGAGGAUCACCCAUGUGGCCCUUGGCAGCACAUGACAAAUC | 381 | 85.3 |  | 
UAAAACAUGAGGAUCACCCAUGUAAAUGAUACCAGAGUGAUGAUCCUCCCUUGGCAGCAUAACGCUGAUUGGAAACAAUCAGCGA | 130 | 243 |  | 
AUAUGAUCAUGUGAUACCAGAAAUGGUAGUCCUCGCUGGAUUACAUGAGGAUCACCCAUGUUCCCUUGGCAGCAUAUGAUCAUAU |  |  | 66.6 | 751
AUCGUACCUGAUGAUACCAGCAAUUGCUCGUAACAUGAGGAUCACCCAUGUGACCAGUGAUGCCCUUGGCAGCAUGGUCGGUGCA | 172 | 38.5 |  | 
AGCGCUAUGCAUGAUACCAGCUACAUGAGGAUCACCCAUGUGCGUCAGAAAUGACUGUGUAGCCCUUGGCAGCAUAAAGCAUGUA |  |  | 19.1 | 46.3
ACAUGAGGAUCACCCAUGUCUGCCACUGAUACCAGCGGAUGCCAACGCCCUUGGCAGCAGAACAUGAGGAUCACCCAUGUAGGCA | 319 | 209 |  | 
ACAUGAGGAUCACCCAUGUGCAGCACGGAUACCAGCGUCCUAGUGCGCCCUUGGCAGCCGGACAUGAGGAUCACCCAUGUGUGGG |  |  | 77.6 | 219
ACAUGAGGAUCACCCAUGUGGCGACUUGAUACCAGACCCGCACUAGUCCCUUGGCAGCAACUACGUGUGGGACACCCAUGUGAAG |  |  | 20.8 | 33.7
AUCGCACCUGGUGAUACCAGCGUUUGCUCGUGACAUGAGGAUCACCCAUGUGGCCAGUGAUGCCCUUGGCAGCAUGGUCGGUGCA | 230 | 177 |  | 
UUAAGAGGAUAUCAAAUUUGAUUUUGUGAUACCAGAAUAAUUUUAUUCCCUUGGCAGCAUGACAUGAGGAUCACCCAUGUGUCUU | 37 | 30 |  | 
CAUGAAGUAACUGAUACCAGUGUACACAUGAGGAUCACCCAUGUGUUGGGUUUUGUUGUACACCCUUGGCAGCAGAAUCUUUAUG |  |  | 56.6 | 100
AAGGUGAUCCCAGAUACCAGCUUAACAUGAGGAUCACCCAUGUUUGGGACGAAAGUCCCGGGCCCUUGGCAGCUGGGUUGCCAAG | 196 | 131 |  | 
ACGUCUCGAAAACUCGUAGUAACUAUAGAUACCAGUAGCGAGAGUUACCCUUGGCAGCUACAUGAGGAUCACCCAUGUACGAGGA |  |  | 15.6 | 15
AGCAUUGUAACAGAUACCAGACUUUUAAUGCCUCUAAUAACAUGAGGAUCACCCAUGUAUGUCCCUUGGCAGCUGUUAUGAUGCA |  |  | 115 | 220
AUAGUCUUGAGUGAUACCAGACUACAUGAGGAUCACCCAUGUUUCUUUUGGUUAUCAUGUGUCCCUUGGCAGCACGCAUGUAUAG |  |  | 16.4 | 65.8
AUUUAUGGUCGUGAUACCAGACAUACAUGAGGAUCACCCAUGUGAAAUAACAUAAUUUAGGUCCCUUGGCAGCACUUUUUAAUUA | 53.8 | 38.3 |  | 
AAUAACAUGAGGAUCACCCAUGUAAAAGAUACCAGAGUGAUGAUCCUCCCUUGGCAGCUUAAACGCUAUUGGAAACAAUAGCGAA | 70.2 | 167 |  | 
AAACAUUGCUCAGAUACCAGACAUGAGGAUCACCCAUGUACCGAGGUACCCGAAAGGAAUGUCCCUUGGCAGCUGAGCAAUGAAA |  |  | 12 | 129
AAAAUAAAUAAAACGGGUAACAUGAAGGAUACCAGCCAGGAAACUGGCCCUUGGCAGCCUCUACAUGAGGAUCACCCAUGUCCCG | 445 | 35.7 |  | 
UUCUACAUGAGGAUCACCCAUGUGGGUGAUACCAGCACUUUUUGGUGCCCUUGGCAGCACAUGAGAAUGCCGUAAAAUCGGCGAU | 334 | 500 |  | 
UCACAUGAGGAUCACCCAUGUACAGGCGAUACCAGCCGUACAUUGGGCCCUUGGCAGCGCACCGAGACCUUUAUAAGCACCUCGG | 29.5 | 192 |  | 
ACUUUGUCGGGUGAUACCAGCCUCGGCAAAUCUCGUGCCGAACAUGAGGAUCACCCAUGUGGCCCUUGGCAGCACAUGACAACUC | 442 | 70 |  | 
ACAUGAGGAUCACCCAUGUGGCGUCUUGAUACCAGACGAGAAGUAGUCCCUUGGCAGCAAAUACGUGAGGAUCACACAUGUGCGA |  |  | 23.2 | 37.3
UCGUGUAUAACGGAUACCAGUGAGAAGGAUACAUGAGGAUCACCCAUGUGAGUUGAUCCACACCCUUGGCAGCUGUAUAUAUCUA | 194 | 1100 |  | 
AAGGUGAUCCGUGAUACCAGCUCAACAUGAGGAUCACCCAUGUAAGCCUGGAAACAGGCGAGCCCUUGGCAGCACGGUAAUAAUA | 11.9 | 13.8 |  | 
